ChEMBL document CHEMBL1141594, “Synthesis, radiosynthesis, and biological evaluation of new proteasome inhibitors in a tumor targeting approach” (J Med Chem, 2008)
Residues, ends and D or L forms follow the SMILES beside them. *: point of attachment. Cbz = O=C(OCc1ccccc1)*

Legend:
B16 = assay: Growth inhibition of mouse B16 cells after 48 hrs; type: functional, cell-based; details: B16, 48 h
Method in brief: (§1)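 DMEM with 10% fetal calf serum, monolayer culture. 5 × 10³ cells/well seeded and left 24 h at 37 °C, 5% CO₂, humidified. Exposed 48 h to increasing concentrations. Growth measured with Hoechst 33342 dye. IC₅₀ is the mean ± SD of three independent experiments, each in triplicate. Compounds tested as hydrochloride salts.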

[1] = Growth inhibition of human IPC227F cells after 48 hrs; type: functional; method in brief: as §1
[2] = Biodistribution in liver of C57/BL6 mouse bearing B16 cells at 0.07 uM, iv; type: ADME, organism-based, C57Bl/6; details: read-out: Drug uptake
Method in brief: (§2)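 ¹²⁵I-labelled compound given to C57Bl/6J mice with subcutaneous B16 melanoma. Organs and tissues sampled at 15 min, 30 min, 1 h, 3 h and 6 h post-injection. Radioactivity expressed as % injected dose per unit organ mass. Feces and urine collected over 72 h for elimination.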

[3] = Biodistribution in tumor of C57/BL6 mouse bearing B16 cells assessed as remaining drug level at 0.07 uM, iv after 3 hrs; type: ADME, organism-based, C57Bl/6, Neoplasm; details: read-out: Drug uptake; method in brief: as §2
[4] = Biodistribution in tumor of C57/BL6 mouse bearing B16 cells at 0.07 uM, iv after 15 mins; type: ADME, organism-based, C57Bl/6, Neoplasm; details: read-out: Drug uptake; method in brief: as §2
[5] = Biodistribution in kidney of C57/BL6 mouse bearing B16 cells at 0.07 uM, iv; type: ADME, organism-based, C57Bl/6; details: read-out: Drug uptake; method in brief: as §2
Mus musculus = assay: Drug metabolism in C57/BL6 mouse bearing B16 cells assessed as elimation in faeces and urine at 0.07 uM, iv after 72 hrs; type: ADME, organism-based, C57Bl/6; details: in vivo; method in brief: as §2
[6] = Biodistribution in tumor of C57/BL6 mouse bearing B16 cells assessed as remaining drug level at 0.07 uM, iv after 6 hrs; type: ADME, organism-based, C57Bl/6, Neoplasm; details: read-out: Drug uptake; method in brief: as §2
[7] = Biodistribution in lung of C57/BL6 mouse bearing B16 cells at 0.07 uM, iv; type: ADME, organism-based, C57Bl/6; details: read-out: Drug uptake; method in brief: as §2
[8] = Ratio of biodistribution in tumor to blood in C57/BL6 mouse bearing mouse B16 cells; type: ADME, organism-based, C57Bl/6

Compound | IC50 (B16) | tissue uptake at 0.07 µM [2] | IC50 [1] | further results
CCN(CC)CCNC(=O)c1ccc(C(=O)N[C@@H](CC(C)C)C(=O)N[C@@H](CC(C)C)C(=O)N[C@H](C=O)CC(C)C)cc1 | 1300 nM | 5.95 %ID/g | 640 nM | 
CCN(CC)CCNC(=O)c1ccc(C(=O)N[C@@H](CC(C)C)C(=O)N[C@@H](CC(C)C)C(=O)N[C@H](C=O)CC(C)C)c([125I])c1.Cl |  | 8.9 %ID/g |  | tissue uptake at 3 h, 0.07 µM [3]: 1.2 %ID/g; tissue uptake at 0.25 h, 0.07 µM [4]: 2.7 %ID/g; tissue uptake at 0.07 µM [5]: 4.9 %ID/g; Activity (Mus musculus): 87%; tissue uptake at 6 h, 0.07 µM [6]: 1.2 %ID/g; tissue uptake at 0.07 µM [7]: 16.3 %ID/g; Kp [8]: ≥ 1
CCN(CC)CCNC(=O)c1ccc(C(=O)N[C@@H](CC(C)C)C(=O)N[C@@H](CC(C)C)C(=O)N[C@H](C=O)CC(C)C)c(I)c1 | 1790 nM |  | 3580 nM | 

Now from value to compound, other results behind:

IC50 (B16) | tissue uptake at 0.07 µM [2] | Compound | IC50 [1] | further results
530 nM |  | CCN(CC)CCNC(=O)c1ccc(C(=O)N[C@@H](CC(C)C)C(=O)N[C@@H](CC(C)C)C(=O)N[C@H](C=O)CC(C)C)c(NNN2CCCC2)c1 | 1850 nM | 
20 nM |  | CCN(CC)CCNC(=O)c1ccc(C(=O)N[C@@H](CC(C)C)C(=O)N[C@@H](CC(C)C)C(=O)N[C@H](C=O)CC(C)C)c(/N=N/N2CCCC2)c1 | 180 nM | 
42 nM |  | CC(C)C[C@@H](C=O)NC(=O)[C@H](CC(C)C)NC(=O)[C@H](CC(C)C)NC(=O)OCc1ccccc1 (Cbz-Leu-Leu-Leu-aldehyde) | 77 nM | 
